Test results as given in ChEMBL document CHEMBL4196208, “Antiproliferative Sesquiterpenoids from Ligularia rumicifolia with Diverse Skeletons” (J Nat Prod, 2018).
One block for each compound: values may come before it. Activity calls are given as the source filed them. The calls are words filed in the database; no cut-off is given here.

Key:
Format in all cases: functional, cell-based
[1] = tested on: HGC-27; assay: Antiproliferative activity against human HGC27 cells after 72 hrs by MTT assay; details: for IC50: HGC-27, 72 h
How it was run: (§1)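 Human tumour lines HGC-27 (stomach), A-549 (lung), HeLa (cervical) and MV4-11 (leukemia) tested in a standard MTT assay, with taxol as positive control. Each assay repeated more than three times. IC50 calculated by the Reed and Muench method, reported as mean ± SD.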

[2] = tested on: MV4-11; assay: Antiproliferative activity against human MV411 cells after 72 hrs by MTT assay; details: for IC50: MV4-11, 72 h; how it was run: as §1
[3] = tested on: A549; assay: Antiproliferative activity against human A549 cells after 72 hrs by MTT assay; details: for IC50: A549, 72 h; how it was run: as §1
[4] = tested on: HeLa; assay: Antiproliferative activity against human HeLa cells after 72 hrs by MTT assay; how it was run: as §1

Structure (SMILES): C=C1CO[C@H]2C[C@@H]1Cc1c2ccc(O)c1C
Activity [1]: inactive | Activity [2]: inactive | Activity [3]: inactive | Activity [4]: inactive

IC50 [2]: 9 µM | IC50 [3]: 12.5 µM | IC50 [4]: 8.4 µM
Structure (SMILES): C=C1[C@@H]2[C@H](OC(=O)C(C)CC)[C@H](OC(C)=O)[C@H]([C@@H](C)OC(=O)C[C@@H](C)O)[C@H]2[C@H]([C@@]2(C)CO2)[C@@H](OC(=O)/C(C)=C\C)[C@H]1OC(=O)/C=C(\C)CC (some centres not stated)
IC50 [1]: 6.1 µM

Structure (SMILES): C=C(C(CC=C(C)C)OC(=O)/C(C)=C\C)[C@@H]1C[C@H](O)[C@](C)(OC)C(=O)[C@H]1OC(C)=O (some centres not stated)
Activity [1]: inactive | Activity [2]: inactive | Activity [3]: inactive | Activity [4]: inactive

Structure (SMILES): C=C(C)[C@@H]1CCc2ccc(O)c(C)c2C1
Activity [1]: inactive | Activity [2]: inactive | Activity [3]: inactive | Activity [4]: inactive

Structure (SMILES): C=C1[C@H]2[C@@H](/C(=C\C)C(=O)[C@H]2OC(=O)C(C)CC)[C@H]([C@@]2(C)CO2)[C@@H](OC(=O)CC(C)CC)[C@H]1OC(=O)/C=C(\C)CC (some centres not stated)
Activity [1]: inactive | Activity [2]: inactive | Activity [3]: inactive | Activity [4]: inactive

IC50 [2]: 2.9 µM | IC50 [3]: 9.8 µM | IC50 [4]: 6.3 µM
Structure (SMILES): C=C(C(CC=C(C)C)OC(=O)/C(C)=C\C)[C@@H]1C(=O)C(OC(C)=O)=C(C)[C@H](O)[C@H]1OC(=O)/C(C)=C\C (some centres not stated)
IC50 [1]: 2.2 µM

Structure (SMILES): C=C(C)[C@@H]1C[C@@]2(C)C(=CC1=O)CC[C@@H](OC(=O)C=C(C)C)[C@@H]2C
Activity [1]: inactive | Activity [2]: inactive | Activity [3]: inactive | Activity [4]: inactive

IC50 [2]: 2.5 µM | IC50 [3]: 13.5 µM | IC50 [4]: 5.7 µM
Structure (SMILES): C=C(C)[C@@H]1C[C@@]2(C)C(=CC1=O)[C@H](O)C[C@@H](OC(=O)/C(C)=C\C)[C@@H]2C
IC50 [1]: 7.2 µM

Structure (SMILES): C=C(C(CC=C(C)C)OC(=O)/C(C)=C\C)[C@@H]1[C@@H](O)[C@@H](OC(=O)/C(C)=C/C)[C@](C)(O)C(=O)[C@H]1OC(C)=O (some centres not stated)
Activity [1]: inactive | Activity [2]: inactive | Activity [3]: inactive | Activity [4]: inactive

Structure (SMILES): C=C(C(CC=C(C)C)OC(=O)/C(C)=C\C)[C@@H]1[C@@H](O)[C@@H](OC(=O)/C(C)=C\C)[C@](C)(O)C(=O)[C@H]1OC(C)=O (some centres not stated)
Activity [1]: inactive | Activity [2]: inactive | Activity [3]: inactive | Activity [4]: inactive

IC50 [2]: 7.5 µM | IC50 [3]: 9.7 µM | IC50 [4]: 6.6 µM
Structure (SMILES): C=C(C)[C@@H]1C[C@@]2(C)C(=CC1=O)CC[C@@H](OC(=O)CC(C)C)[C@@H]2C
IC50 [1]: 5.3 µM

IC50 [2]: 0.017 µM | IC50 [3]: 0.051 µM | IC50 [4]: 0.046 µM
Structure (SMILES): CC(=O)O[C@H]1C(=O)[C@@]2(C)[C@H]([C@H](OC(=O)c3ccccc3)[C@]3(O)C[C@H](OC(=O)[C@H](O)[C@@H](NC(=O)c4ccccc4)c4ccccc4)C(C)=C1C3(C)C)[C@]1(OC(C)=O)CO[C@@H]1C[C@@H]2O [PACLITAXEL]
IC50 [1]: 0.028 µM

Structure (SMILES): C=C1[C@H]2[C@@H](/C(=C\C)C(=O)[C@H]2OC(=O)C(C)CC)[C@H]([C@@]2(C)CO2)[C@@H](OC(=O)C(C)CC)[C@H]1OC(=O)/C=C(\C)CC (some centres not stated)
Activity [1]: inactive | Activity [2]: inactive | Activity [3]: inactive | Activity [4]: inactive

Structure (SMILES): C=C1[C@H]2[C@@H](/C(=C\C)C(=O)[C@H]2OC(=O)C(C)CC)[C@H]([C@@]2(C)CO2)[C@@H](OC(=O)/C(C)=C\C)[C@H]1OC(=O)/C=C(\C)CC (some centres not stated)
Activity [1]: inactive | Activity [2]: inactive | Activity [3]: inactive | Activity [4]: inactive

IC50 [2]: 1.1 µM | IC50 [3]: 6.6 µM | IC50 [4]: 3.3 µM
Structure (SMILES): C=C(C)[C@@H]1C[C@@]2(C)C(=CC1=O)CC[C@@H](OC(=O)CC(C)CC)[C@@H]2C (some centres not stated)
IC50 [1]: 3.6 µM

Structure (SMILES): C/C=C(/C)C(=O)OC1=C(C)[C@H](O)C/C(=C(/C)C(CC=C(C)C)OC(=O)/C(C)=C\C)C1=O (some centres not stated)
Activity [1]: inactive | Activity [2]: inactive | Activity [3]: inactive | Activity [4]: inactive

Structure (SMILES): C=C(C)[C@@H]1C[C@@]2(C)C(=CC1=O)CC[C@@H](OC(=O)/C(C)=C/C)[C@@H]2C
Activity [1]: inactive | Activity [2]: inactive | Activity [3]: inactive | Activity [4]: inactive

Structure (SMILES): C=C(C(CC=C(C)C)OC(=O)/C(C)=C\C)[C@@H]1C[C@H](Cl)[C@](C)(O)C(=O)[C@H]1OC(C)=O (some centres not stated)
Activity [1]: inactive | Activity [2]: inactive | Activity [3]: inactive | Activity [4]: inactive

Structure (SMILES): C=C1[C@H]2[C@@H](/C(=C/C)C(=O)[C@H]2OC(=O)C(C)CC)[C@H]([C@@]2(C)CO2)[C@@H](OC(=O)CC(C)CC)[C@H]1OC(=O)/C=C(\C)CC (some centres not stated)
Activity [1]: inactive | Activity [2]: inactive | Activity [3]: inactive | Activity [4]: inactive

Structure (SMILES): C=C1[C@H]2[C@@H](/C(=C/C)C(=O)[C@H]2OC(=O)C(C)CC)[C@H]([C@@]2(C)CO2)[C@@H](OC(=O)C(C)CC)[C@H]1OC(=O)/C=C(\C)CC (some centres not stated)
Activity [1]: inactive | Activity [2]: inactive | Activity [3]: inactive | Activity [4]: inactive

Structure (SMILES): C/C=C(/C)C(=O)O[C@@H]1CCC2=CC(=O)[C@H]([C@]3(C)CO3)C[C@]2(C)[C@H]1C
Activity [1]: inactive | Activity [2]: inactive | Activity [3]: inactive | Activity [4]: inactive

Structure (SMILES): C=C1[C@H]2[C@@H]([C@@H]([C@@H](C)OC)C(=O)[C@H]2OC(=O)C(C)CC)[C@H]([C@@]2(C)CO2)[C@@H](OC(=O)/C(C)=C\C)[C@H]1OC(=O)/C=C(\C)CC (some centres not stated)
Activity [1]: inactive | Activity [2]: inactive | Activity [3]: inactive | Activity [4]: inactive

Structure (SMILES): C=C1[C@@H]2[C@H](OC(=O)C(C)CC)[C@H](OC(C)=O)[C@H]([C@@H](C)OC(=O)C[C@@H](C)O)[C@H]2[C@H]([C@@]2(C)CO2)[C@@H](OC(=O)CC(C)CC)[C@H]1OC(=O)/C=C(\C)CC (some centres not stated)
Activity [1]: inactive | Activity [2]: inactive | Activity [3]: inactive | Activity [4]: inactive

Structure (SMILES): C/C=C(/C)C(=O)OC(CC=C(C)C)/C(C)=C1\C[C@@H](O)C(C)=C(OC(C)=O)C1=O (some centres not stated)
Activity [1]: inactive | Activity [2]: inactive | Activity [3]: inactive | Activity [4]: inactive

Structure (SMILES): C=C(C(CC=C(C)C)OC(=O)/C(C)=C\C)[C@@H]1[C@H](OC(=O)/C(C)=C\C)[C@@H]2O[C@]2(C)C(=O)[C@H]1OC(C)=O (some centres not stated)
Activity [1]: inactive | Activity [2]: inactive | Activity [3]: inactive | Activity [4]: inactive

Structure (SMILES): C/C=C(/C)C(=O)O[C@@H]1CCC2=CC(=O)[C@@H]([C@@]3(C)CO3)C[C@]2(C)[C@H]1C
Activity [1]: inactive | Activity [2]: inactive | Activity [3]: inactive | Activity [4]: inactive

Structure (SMILES): C=C(C(CC=C(C)C)OC(=O)/C(C)=C\C)[C@@H]1C[C@H](O)[C@](C)(OC)C(=O)[C@H]1OC(=O)/C(C)=C\C (some centres not stated)
Activity [1]: inactive | Activity [2]: inactive | Activity [3]: inactive | Activity [4]: inactive

Structure (SMILES): C=C(c1ccc(C)c(O)c1O)C(CC=C(C)C)OC(=O)/C(C)=C\C (configuration not stated)
Activity [1]: inactive | Activity [2]: inactive | Activity [3]: inactive | Activity [4]: inactive

Structure (SMILES): C=C(C(/C=C/C(C)(C)O)OC(=O)/C(C)=C\C)[C@@H]1[C@H](OC(=O)/C(C)=C\C)[C@@H]2O[C@]2(C)C(=O)[C@H]1OC(C)=O (some centres not stated)
Activity [1]: inactive | Activity [2]: inactive | Activity [3]: inactive | Activity [4]: inactive

Structure (SMILES): C=C1[C@H]2[C@H]([C@H]([C@@]3(C)CO3)[C@@H](OC(=O)/C(C)=C\C)[C@H]1OC(=O)/C=C(\C)CC)[C@@H](CC)C(=O)[C@H]2OC(=O)C(C)CC (some centres not stated)
Activity [1]: inactive | Activity [2]: inactive | Activity [3]: inactive | Activity [4]: inactive

Structure (SMILES): C=C(C)[C@@H]1C[C@@]2(C)C(=CC1=O)CC[C@@H](O)[C@@H]2C
Activity [1]: inactive | Activity [2]: inactive | Activity [3]: inactive | Activity [4]: inactive

Structure (SMILES): C=C1[C@H]2[C@@H]([C@@H]([C@@H](C)OC)C(=O)[C@H]2OC(=O)C(C)CC)[C@H]([C@@]2(C)CO2)[C@@H](OC(=O)C(C)CC)[C@H]1OC(=O)/C=C(\C)CC (some centres not stated)
Activity [1]: inactive | Activity [2]: inactive | Activity [3]: inactive | Activity [4]: inactive

Structure (SMILES): C=C(C(CC=C(C)C)OC(=O)/C(C)=C\C)[C@@H]1C[C@@H]2O[C@]2(C)C(=O)[C@@H]1OC(C)=O (some centres not stated)
Activity [1]: inactive | Activity [2]: inactive | Activity [3]: inactive | Activity [4]: inactive

Structure (SMILES): C=C(C(CC=C(C)C)OC(=O)/C(C)=C\C)[C@@H]1[C@@H](O)[C@@H]2O[C@]2(C)C(=O)[C@H]1OC(C)=O (some centres not stated)
Activity [1]: inactive | Activity [2]: inactive | Activity [3]: inactive | Activity [4]: inactive

Structure (SMILES): C=C1[C@H]2[C@@H](/C(=C/C)C(=O)[C@H]2OC(=O)C(C)CC)[C@H]([C@@]2(C)CO2)[C@@H](OC(=O)/C(C)=C\C)[C@H]1OC(=O)/C=C(\C)CC (some centres not stated)
Activity [1]: inactive | Activity [2]: inactive | Activity [3]: inactive | Activity [4]: inactive

IC50 [2]: 0.5 µM | IC50 [3]: 6.3 µM | IC50 [4]: 2.4 µM
Structure (SMILES): C=C(C)[C@@H]1C[C@@]2(C)C(=CC1=O)[C@@H](O)C[C@@H](OC(=O)/C(C)=C\C)[C@@H]2C
IC50 [1]: 2.1 µM

Structure (SMILES): C=C(C)[C@@H]1C[C@@]2(C)C(=CC1=O)CC[C@@H](OC(=O)/C(C)=C\C)[C@@H]2C
Activity [1]: inactive | Activity [2]: inactive | Activity [3]: inactive | Activity [4]: inactive

Structure (SMILES): C=C(C(CC=C(C)C)OC(=O)/C(C)=C\C)[C@H]1C[C@@H](O)C(C)=C(OC(C)=O)C1=O (some centres not stated)
Activity [1]: inactive | Activity [2]: inactive | Activity [3]: inactive | Activity [4]: inactive
